Assay outcomes (PubChem BioAssay)
GSK3 alpha inh = blockers of GSK3A enzyme activity – biochemical, luminescence, cell-free homogeneous, HTS, primary screen; GSK-3 alpha kinase, ADP-Glo luminescence, 60 min; inhibition, % at 10 µM; 0.1% of 320,000 active; AID 2650, 2010;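 active = more than half of replicates show inhibition above 20%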;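 note: GST-tagged GSK-3 alpha with peptide substrate and 25 µM ATP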
Target sequence (P49840 whole entry, looked up): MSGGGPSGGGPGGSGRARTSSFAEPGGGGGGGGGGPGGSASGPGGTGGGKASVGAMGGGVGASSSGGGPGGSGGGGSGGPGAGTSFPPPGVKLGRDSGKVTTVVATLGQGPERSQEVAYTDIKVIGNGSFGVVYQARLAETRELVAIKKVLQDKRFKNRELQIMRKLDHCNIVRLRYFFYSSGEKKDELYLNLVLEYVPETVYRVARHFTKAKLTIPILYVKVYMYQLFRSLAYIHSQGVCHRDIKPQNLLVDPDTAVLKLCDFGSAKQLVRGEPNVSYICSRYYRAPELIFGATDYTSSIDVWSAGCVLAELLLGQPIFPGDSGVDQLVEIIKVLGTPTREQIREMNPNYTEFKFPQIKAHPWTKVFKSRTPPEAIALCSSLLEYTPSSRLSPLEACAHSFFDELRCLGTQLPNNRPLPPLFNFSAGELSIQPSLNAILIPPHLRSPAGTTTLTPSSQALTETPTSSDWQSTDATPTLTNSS
MEKK2wt PB1 HTS = modulators of MEK5 binding to wildtype MEKK2, primary screen, biochemical, multiplex bead flow cytometry, Alexa488-MEK5 | Mitogen-activated protein kinase kinase kinase 2 (Homo sapiens), Q9Y2U5 | Alexa488-MEK5 binding to MEKK2 WT; actives lie on both sides | binding response (% of control), % at 10 µM | 1.1% of 290,000 active | AID 1531, 2009; in the data active = binding response below about 67% or above about 130%
MEKK2mut PB1 HTS = MEK5 binding signal on mutant MEKK2 PB1, primary screen, biochemical, multiplex bead flow cytometry, Alexa488-MEK5; Alexa488-MEK5 binding to MEKK2 mutant; percent response, % at 10 µM; 0.35% of 290,000 active; AID 1530, 2009; in the data active = percent response above about 24%, passing the limit was not always enough
GSK3B inh = human GSK3beta kinase inhibitors, primary screen, biochemical, cell-free homogeneous, HTS. Glycogen synthase kinase-3 beta (Homo sapiens), P49841. GST-GSK3beta kinase, ADP-Glo luminescence, 60 min; active compounds read low. activity score (negative = inhibition), % at 10 µM. 0.038% of 300,000 active;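 active = more than half of replicate wells score below -50%, meaning over 50% inhibition versus plate controls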
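Test system – GST-tagged human GSK3beta kinase, cell-free · Incubation – 60 min enzyme reaction, room temperature · Signal – ADP-Glo luminescence · Also added – peptide substrate and ATP at 25 µM · Controls – DMSO neutral wells and GW8510 at 20 µM as positive · Buffer or medium – Tris/MgCl2 kinase buffer · Measure – Luminescence-derived activity versus plate DMSO and GW8510 wells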
STK33 inh = inhibitors of purified STK33 kinase, primary screen, biochemical, ADP-Glo luminescence, homogeneous, cell-free; inhibition, % at 10 µM; MBP phosphorylation; 0.073% of 320,000 active; AID 2661, 2010;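 active = inhibition at or above 25%, using the most active replicate where run in duplicate; inactive = inhibition below 25%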
MEKK3 PB1 HTS = modulators of MEKK3-MEK5 PB1 binding, primary screen, biochemical, wildtype MEKK3, multiplex bead flow cytometry, Alexa488-MEK5 | bead-based flow cytometry, Alexa488-MEK5 binding to MEKK3; actives lie on both sides; 0 = blocked by unlabeled MEK5, 100 = vehicle | binding response (% of control), % at 10 µM | 1.4% of 290,000 active | AID 1529, 2009 | Mitogen-activated protein kinase kinase kinase 3 (Homo sapiens), Q99759;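 active = binding response more than 3 SD above or below the average of its plate-row segment, actives on both sides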;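 note: Alexa488 bead fluorescence after subtracting the streptavidin-only scavenger bead signal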
Numbers stand for hits; [ ] = remark or other dose. Only some compounds are listed: those with a hit (about 2.1% of all), similar ones and a draw of the others.

COC(=O)C1=C[C@@H](C(=O)OC)[C@@H]2C3=C(C(=O)[C@@]2(C)NC(=O)c2ccccc2)[C@H](C)C(C(=O)OC)=C(C(=O)OC)[C@@H]3C1 was read as GSK3 alpha inh inactive, MEKK2wt PB1 HTS inactive, MEKK2mut PB1 HTS inactive, GSK3B inh inactive, STK33 inh inactive and MEKK3 PB1 HTS inactive.
`Cc1oc2ccccc2c1CC(=O)NCCCN(C)C` gave GSK3 alpha inh inactive, MEKK2wt PB1 HTS inactive, MEKK2mut PB1 HTS inactive, GSK3B inh inactive, STK33 inh inactive and MEKK3 PB1 HTS inactive.
`C[C@H]1CN([C@@H](C)CO)C(=O)c2cccc(NC(=O)c3cnccn3)c2O[C@@H]1CN(C)S(=O)(=O)c1ccc(F)cc1` gave GSK3 alpha inh 55 and STK33 inh inactive.
For O=C(O)c1ccc(N=Cc2c(O)ccc3oc4c(c23)CCCC4)cc1 the results were GSK3 alpha inh inactive, MEKK2wt PB1 HTS inactive, MEKK2mut PB1 HTS inactive, GSK3B inh inactive, STK33 inh 45.8 and MEKK3 PB1 HTS inactive.
`CCCCCCCCOC(=O)c1c(CSC(=N)N)n(C)c2cc(Br)c(OC(C)=O)cc12` gave GSK3 alpha inh inactive, MEKK2wt PB1 HTS 281.0, MEKK2mut PB1 HTS 136.0, GSK3B inh inactive, STK33 inh inactive and MEKK3 PB1 HTS inactive.
For CCOCc1nnc(NC(=O)CS(=O)(=O)c2ccc(C)cc2)s1 the results were GSK3 alpha inh inactive, MEKK2wt PB1 HTS inactive, MEKK2mut PB1 HTS inactive, GSK3B inh inactive, STK33 inh inactive and MEKK3 PB1 HTS 80.0[inhibitor].
Screening O=C(Nc1ccccc1-c1ccccc1)c1ccc(Br)o1 returned GSK3 alpha inh inactive, MEKK2wt PB1 HTS inactive, MEKK2mut PB1 HTS inactive, GSK3B inh inactive, STK33 inh 36.4 and MEKK3 PB1 HTS inactive.
`CCOc1ccc(/C=c2\sc3nc(-c4ccco4)nn3c2=O)cc1OCC` gave GSK3 alpha inh inactive, MEKK2wt PB1 HTS inactive, MEKK2mut PB1 HTS inactive, GSK3B inh inactive, STK33 inh inactive and MEKK3 PB1 HTS inactive.
`Cc1ccc(CN2CC34C=CC(O3)C(C(=O)NCc3ccc5c(c3)OCO5)C4C2=O)cc1` (stereo not given) gave GSK3 alpha inh inactive, MEKK2wt PB1 HTS inactive, MEKK2mut PB1 HTS inactive, GSK3B inh inactive, STK33 inh inactive and MEKK3 PB1 HTS 128.0.
For O=C(CSc1n[nH]c(=O)n1Cc1ccco1)N1CCOCC1 the results were GSK3 alpha inh inactive, MEKK2wt PB1 HTS inactive, MEKK2mut PB1 HTS inactive, GSK3B inh inactive, STK33 inh inactive and MEKK3 PB1 HTS inactive.
`N=c1n(Cc2ccccc2)c2ccccc2n1CC(O)COc1ccccc1` (stereo not given) gave GSK3 alpha inh inactive, MEKK2wt PB1 HTS inactive, MEKK2mut PB1 HTS inactive, GSK3B inh inactive, STK33 inh inactive and MEKK3 PB1 HTS inactive.
Screening Cc1cc(C)c(OCC(=O)NCC2COc3ccccc3O2)c(C)c1 (stereo not given) returned GSK3 alpha inh inactive and STK33 inh inactive.
`CCOC(=O)CSc1ccc2nnc(-c3ccncc3)n2n1` gave GSK3 alpha inh 81.2, MEKK2wt PB1 HTS inactive, MEKK2mut PB1 HTS inactive, GSK3B inh inactive, STK33 inh inactive and MEKK3 PB1 HTS inactive.
For O=C(COc1cccc2cccnc12)N/N=C/c1ccc(O)cc1 the results were GSK3 alpha inh 55.8, MEKK2wt PB1 HTS inactive, MEKK2mut PB1 HTS inactive, GSK3B inh inactive, STK33 inh inactive and MEKK3 PB1 HTS inactive.
For CC(=O)Nc1nc(NCc2ccccc2Cl)n(-c2ccccc2)n1 the results were GSK3 alpha inh inactive, MEKK2wt PB1 HTS inactive, MEKK2mut PB1 HTS inactive, GSK3B inh inactive, STK33 inh inactive and MEKK3 PB1 HTS inactive.
Screening CN1CCN(CC(O)COc2ccccc2)CC1 (stereo not given) returned GSK3 alpha inh inactive, MEKK2wt PB1 HTS inactive, MEKK2mut PB1 HTS inactive, STK33 inh inactive and MEKK3 PB1 HTS inactive.
